Active and inactive are the calls of the source. The calls are words filed in the database; no cut-off is given here.
Legend:
Hepatitis C virus [1] = test: Inhibition of HCV genotype 1b recombinant N-His-tagged NS5B Cdelta21 polymerase expressed in Escherichia coli DH5alpha using [alpha-32P]UTP at 100 uM after 60 mins by liquid scintillation counting; set-up: species or system Hepatitis C virus subtype 1b; conditions: for inhibition at 100 µM: DH5-alpha, 1 h
In short: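 Primer-dependent elongation with 100 ng NS5BCΔ21 in 20 mM Tris-HCl pH 7.0, 100 mM NaCl, 100 mM Na-glutamate, 1 mM MnCl₂, 0.25 μM polyrA/U₁₂, 20 μM UTP plus [α-³²P]UTP. Compound at 100 μM, 60 min at 30 °C. TCA/pyrophosphate stop, GF-B filter capture, scintillation counting. Percent of DMSO control, at least two independent measurements in duplicate.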

Hepatitis C virus [2] = test: Inhibition of HCV genotype 1b recombinant N-His-tagged NS5B Cdelta21 polymerase expressed in Escherichia coli DH5alpha using [alpha-32P]UTP after 60 mins by liquid scintillation counting; set-up: species or system Hepatitis C virus subtype 1b; conditions: DH5-alpha, 1 h
In short: (§1)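 NS5BCΔ21 (genotype 1b, N-His, from E. coli DH5α, Ni-NTA purified), 100 ng, elongates polyrA/U₁₂ with 20 μM UTP/[α-³²P]UTP and 1 mM MnCl₂ at pH 7.0, 60 min at 30 °C. Counted on filters by scintillation. IC50 from nonlinear fits of 8–12 concentrations in duplicate, two independent experiments.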

[3] = Inhibition of HCV NS5B polymerase; set-up: species or system Hepacivirus hominis; in short: as §1
[4] = Cytotoxicity against hamster BHK cells assessed as cell viability at 100 uM after 42 hrs by luciferase reporter gene assay; format: cell-based, Mesocricetus auratus; conditions: read-out: Activity
In short: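 BHK-NS5B-FRLuc reporter cells (DMEM, 10% FBS, 1 mg/mL G418, 10 μg/mL blasticidin) were plated at 1 × 10⁴/well with 100 μM compound or 1% DMSO for 42 h. Viability was taken as firefly luciferase level versus DMSO controls using Dual-Glo read-out. Three independent experiments in duplicate.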

Hepatitis C virus [5] = test: Antiviral activity against HCV genotype 1b infected in human HuH7/Rep-Feo1b cells assessed as inhibition of viral replication at 100 uM after 42 hrs by luciferase reporter gene assay; format: functional, Hepacivirus hominis; conditions: Huh-7, 42 h
In short: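 Huh7/Rep-Feo1b replicon cells (DMEM, 10% FCS, 0.5 mg/mL G418, 37 °C, 5% CO2) seeded at 1 × 10⁴/well and exposed to 100 μM compound or DMSO for 42 h, 1.0% DMSO final. Replication was read as firefly luciferase signal relative to DMSO controls. Mean of three independent experiments in duplicate.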

[6] = Cytotoxicity against human HuH7 cells assessed as cell viability at 100 uM after 42 hrs by MTS assay; format: cell-based, Huh-7; conditions: read-out: Activity
In short: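 Viability of Huh7/Rep-Feo1b replicon cells was measured by colorimetric MTS read-out after 42 h with 100 μM compound. Cells were seeded at 1 × 10⁴/well, DMSO was 1.0% final, and culture was at 37 °C, 5% CO2. Values relative to DMSO controls, three independent experiments in duplicate.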

Hepatitis C virus [7] = test: Inhibition of HCV genotype 1b NS5B polymerase expressed in BHK cells at 100 uM after 42 hrs by luciferase reporter gene assay; set-up: species or system Hepatitis C virus subtype 1b
In short: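 Intracellular NS5B RdRp activity was read in BHK-NS5B-FRLuc reporter cells, 1 × 10⁴/well, treated 42 h with 100 μM compound or 1% DMSO at 37 °C, 5% CO2. Dual-Glo luciferase read-out; inhibition is percent reduction of Renilla-to-firefly luminescence ratio against DMSO controls. Three independent experiments in duplicate.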

Row | Compound | inhibition at 100 µM (Hepatitis C virus [1]) | further results
1 | CCCOc1ccc(C(SC[C@H](N)C(=O)O)(c2ccccc2)c2ccccc2)cc1 | 14% | 
2 | CCCC(SC[C@H](N)C(=O)O)(c1ccccc1)c1ccccc1 | 19.1% | 
3 | CCCCc1ccc(C(SC[C@H](N)C(=O)O)(c2ccccc2)c2ccccc2)cc1 | 60% | IC50 (Hepatitis C virus [2]): 39.7 µM
4 | Cc1ccc(C(SC[C@H](N)C(=O)O)(c2ccccc2)c2ccccc2)cc1 | 23.1% | 
5 | N[C@@H](CSC(c1ccccc1)(c1ccccc1)c1ccc(-c2ccccc2)cc1)C(=O)O | 22.4% | 
6 | N[C@@H](CSC(c1ccccc1)(c1ccccc1)c1ccccc1)C(=O)O [S-TRITYL-L-CYSTEINE] | 12.6% | 
7 | N[C@@H](CSC(c1ccccc1)(c1ccccc1)c1ccc(Cl)cc1)C(=O)O | 28.3% | 
8 | N[C@@H](CSC(c1ccccc1)(c1ccccc1)c1ccc(C(F)(F)F)cc1)C(=O)O | 43.5% | 
9 | CCc1ccc(C(SC[C@H](N)C(=O)O)(c2ccccc2)c2ccccc2)cc1 | 36.8% | 
10 | NCCSC(c1ccccc1)(c1ccccc1)c1ccc(-c2ccccc2)cc1 | 36% | 
11 | CN(C)[C@@H](CSC(c1ccccc1)(c1ccccc1)c1ccccc1)C(=O)O | 17.2% | 
12 | CC(C)(C)c1ccc(C(SC[C@H](N)C(=O)O)(c2ccccc2)c2ccccc2)cc1 | 22.6% | 
13 | CCC(CC)C(SC[C@H](N)C(=O)O)(c1ccccc1)c1ccccc1 | 33.1% | 
14 | N[C@@H](CSC(c1ccccc1)(c1ccccc1)c1ccc(C2CCCCC2)cc1)C(=O)O | 20.5% | 
15 | CCCc1ccc(C(SCCN)(c2ccccc2)c2ccccc2)cc1 | 27.4% | 
16 | CCCc1ccc(C(SC[C@H](N)C(=O)O)(c2ccccc2)c2ccccc2)cc1 | 36.9% | 
17 | CCC(C)C(SC[C@H](N)C(=O)O)(c1ccccc1)c1ccccc1 (stereo partly drawn) | 34% | 
18 | CCCOc1ccc(C(SC(C)(C)[C@H](N)C(=O)O)(c2ccccc2)c2ccccc2)cc1 |  | inhibition (Hepatitis C virus [1]; Hepatitis C virus subtype 1b): inactive
19 | CSc1ccc(C(SC[C@H](N)C(=O)O)(c2ccccc2)c2ccccc2)cc1 | 44.3% | 

Row | Compound | inhibition at 100 µM (Hepatitis C virus [1]) | further results
20 | NCCSC(c1ccccc1)(c1ccccc1)c1ccc2ccccc2c1 | 33.3% | 
21 | CCCCc1ccc(C(SC(C)(C)[C@H](N)C(=O)O)(c2ccccc2)c2ccccc2)cc1 | 22% | 
22 | N[C@@H](CSC(c1ccccc1)(c1ccccc1)c1ccc(C(=O)O)cc1)C(=O)O | 30.9% | 
23 | N[C@@H](CSC(c1ccccc1)(c1ccccc1)c1cccs1)C(=O)O | 23.4% | 
24 | N[C@@H](CSC(c1ccccc1)(c1ccccc1)c1ccc2ccccc2c1)C(=O)O | 14.7% | 
25 | NCCSC(c1ccccc1)(c1ccccc1)c1ccc(I)cc1 | 36.7% | 
26 | CCc1ccc(C(SCCN)(c2ccccc2)c2ccccc2)cc1 | 28.7% | 
27 | N[C@@H](CSC1(c2ccc(Cl)cc2)c2ccccc2-c2ccccc21)C(=O)O |  | pIC50 [3]: 4.33
28 | Cc1ccc(C(SCCN)(c2ccccc2)c2ccccc2)cc1 | 31.7% | 
29 | CC(C)c1ccc(C(SC[C@H](N)C(=O)O)(c2ccccc2)c2ccccc2)cc1 | 31.2% | 
30 | CCCCCCc1ccc(C(SC[C@H](N)C(=O)O)(c2ccccc2)c2ccccc2)cc1 | 16.1% | 
31 | N[C@@H](CSC(c1ccccc1)(c1ccccc1)c1ccc(Br)cc1)C(=O)O | 20.2% | 
32 | CC(C)(SC(c1ccccc1)(c1ccccc1)c1ccccc1)[C@@H](N)C(=O)O | 82.8% | viability at 42 h, 100 µM [4]: 100%; inhibition at 100 µM (Hepatitis C virus [5]): 89.5%; viability at 42 h, 100 µM [6]: 72.6%; IC50 (Hepatitis C virus [2]): 22.3 µM; inhibition at 100 µM (Hepatitis C virus [7]): 85.4%
33 | N[C@H](CSC(c1ccccc1)(c1ccccc1)c1ccccc1)C(=O)O | 17% | 
34 | CCCCCc1ccc(C(SC[C@H](N)C(=O)O)(c2ccccc2)c2ccccc2)cc1 | 28.3% | 
35 | CC(C)C(SC[C@H](N)C(=O)O)(c1ccccc1)c1ccccc1 | 22.5% | 
36 | CC(C)(SC(c1ccccc1)(c1ccccc1)c1ccccc1)[C@H](N)C(=O)O | 76.7% | viability at 42 h, 100 µM [4]: 100%; inhibition at 100 µM (Hepatitis C virus [5]): 91.2%; viability at 42 h, 100 µM [6]: 74.1%; IC50 (Hepatitis C virus [2]): 24.6 µM; inhibition at 100 µM (Hepatitis C virus [7]): 84.3%
37 | CSc1ccc(C(SCCN)(c2ccccc2)c2ccccc2)cc1 | 24% | 

Reference: ChEMBL document CHEMBL1944636, “Inhibition of hepatitis C virus NS5B polymerase by S-trityl-L-cysteine derivatives” (Eur J Med Chem, 2012)
